How the values were obtained:
HepG2 cytotoxicity assay = format: cell-based; settings: human, HepG2 cells
[1] = Microsomal stability, rat and human liver microsomes; format: in vitro ADME; settings: rat and human hepatic microsomes
[2] = tested on: P. yoelii (Kenya strain) infected mice; settings: side-by-side tests; cited from earlier work
[3] = tested on: P. falciparum Tm93-C1088 (atovaquone resistant clinical isolate); assay: SYBR Green I parasite growth inhibition, P. falciparum Tm93-C1088; format: cell-based; settings: Plasmodium falciparum, 72 h, read-out: EC50 TM93-C1088 (WRAIR)
In short: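 Atovaquone-resistant Thai isolate with cytochrome b Y268S, grown asynchronously in human erythrocytes (RPMI-1640/HEPES/hypoxanthine/Albumax II; 5% O2, 5% CO2, 90% N2). Triplicate 2-fold dilutions, 2% hematocrit, 0.2% starting parasitemia, 72 h at 37 °C. SYBR Green I dye–detergent added for 1 h in the dark at room temperature, fluorescence read at ex 497/em 520 nm. EC50 by nonlinear regression against drug-free wells; at least three determinations.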

[4] = molecular target: T1, P. falciparum cytochrome bc1 complex (Plasmodium falciparum, UniProt Q02768); assay: Inhibition of P. falciparum cytochrome bc1; format: biochemical
T1 sequence (Q02768 1-376): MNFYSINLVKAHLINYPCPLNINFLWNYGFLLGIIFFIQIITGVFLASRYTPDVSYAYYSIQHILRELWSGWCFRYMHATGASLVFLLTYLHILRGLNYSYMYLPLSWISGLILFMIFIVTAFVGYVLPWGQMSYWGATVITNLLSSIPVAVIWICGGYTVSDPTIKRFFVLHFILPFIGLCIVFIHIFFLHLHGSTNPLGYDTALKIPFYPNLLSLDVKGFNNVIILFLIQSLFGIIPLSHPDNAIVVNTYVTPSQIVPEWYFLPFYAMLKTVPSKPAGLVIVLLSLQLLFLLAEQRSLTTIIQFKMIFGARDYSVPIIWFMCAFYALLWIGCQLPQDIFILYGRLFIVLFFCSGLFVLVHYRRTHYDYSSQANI
In short: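 Cytochrome c reductase assays. P. falciparum mitochondria: stirred cuvette at 35 °C with 100 μM decylubiquinol, 100 μM horse heart cytochrome c, 0.1 mg/mL dodecyl maltoside, 60 mM HEPES pH 7.4, 10 mM malonate, 1.0 mM EDTA, 2.0 mM KCN. Human HEK-293 mitochondria: detergent-solubilised; 50 mM Tricine pH 8.0, 100 mM KCl, 4 mM KCN, 50 μM each substrate. Baseline-subtracted initial rates expressed as fraction of uninhibited control.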

[5] = tested on: P. yoelii (Kenya strain) infected mice; assay: In vivo efficacy against murine malaria; set-up: species or system Plasmodium yoelii; settings: for in vivo antimalarial activity: P. yoelii in mice, oral; for times less effective than 7 against murine malaria: relative to compound 7
In short: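 Female CF1 mice infected intravenously with 2.5–5.0 × 105 P. yoelii (Kenya strain) parasitized erythrocytes from a donor; groups of four. Test compound in PEG-400 given by oral gavage once daily for 4 days, starting the day after inoculation; initial doses 0.1–10 mg/kg/day, adjusted if needed. Chloroquine phosphate as positive control. Day-5 parasitemia read from Giemsa smears. Cure means parasite-free 30 days after the last dose; NRD is the dose needed for cure.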

With Cc1[nH]c2ccccc2c(=O)c1-c1ccc(Oc2ccccc2)cc1 [Compound 3, 2-Methyl-3-(4-phenoxyphenyl)quinolin-4(1H)-one] as the molecule, how does the IC50 (HepG2 cytotoxicity assay) read?
Its IC50 is over 10 µM.

For Cc1[nH]c2ccccc2c(=O)c1-c1ccc(Oc2ccc(OC(F)(F)F)cc2)cc1 [Compound 4, 2-Methyl-3-(4-(4-(trifluoromethoxy)phenoxy)phenyl)quinolin-4(1H)-one], which “metabolic stability in microsomes” value [1] is on record?
The value was “no detectable degradation”.

What about the IC50 (HepG2 cytotoxicity assay) of the same molecule?
The IC50 was over 10 µM.

For Cc1[nH]c2ccc(Cl)cc2c(=O)c1-c1ccc(Oc2ccc(OC(F)(F)F)cc2)cc1 [Compound 5, 6-Chloro-2-methyl-3-(4-(4-(trifluoromethoxy)phenoxy)phenyl)quinolin-4(1H)-one], which IC50 (HepG2 cytotoxicity assay) is on record?
Its IC50 is over 10 µM.

For COc1ccc2c(=O)c(-c3ccc(Oc4ccc(OC(F)(F)F)cc4)cc3)c(C)[nH]c2c1 [Compound 6, 7-Methoxy-2-methyl-3-(4-(4-(trifluoromethoxy)phenoxy)phenyl)quinolin-4(1H)-one], which “metabolic stability in microsomes” value [1] is on record?
Its value is “metabolized at a moderate to intermediate rate”.

And the IC50 (HepG2 cytotoxicity assay)?
The IC50 was over 10 µM.

Which “fold more effective than atovaquone against murine malaria” value [2] does the source give for COc1cc2[nH]c(C)c(-c3ccc(Oc4ccc(OC(F)(F)F)cc4)cc3)c(=O)c2cc1Cl [Compound 7, 6-Chloro-7-methoxy-2-methyl-3-(4-(4-(trifluoromethoxy)phenoxy)phenyl) quinolin-4(1H)-one] here?
The value was 30 fold.

And the EC50 [3]?
The EC50 was 0.001 µM.

And the “parasite selectivity (P. falciparum vs human cytochrome bc1)” value [4]?
Its value is at least 20000 fold.

And the IC50 (HepG2 cytotoxicity assay)?
The IC50 was over 10 µM.

With COc1cc2[nH]c(C)c(-c3ccc(Oc4ccccc4)cc3)c(=O)c2cc1F [Compound 13, 6-Fluoro-7-methoxy-2-methyl-3-(4-phenoxyphenyl)quinolin-4(1H)-one] as the molecule, how does the IC50 (HepG2 cytotoxicity assay) read?
The IC50 was over 10 µM.

Which IC50 (HepG2 cytotoxicity assay) does the source give for Cc1[nH]c2ccc(F)cc2c(=O)c1-c1ccc(Oc2ccc(OC(F)(F)F)cc2)cc1 [Compound 18a, 6-Fluoro-2-methyl-3-(4-(4-(trifluoromethoxy)phenoxy)phenyl)quinolin-4(1H)-one] here?
The IC50 was over 10 µM.

With COc1cc2[nH]c(C)c(-c3ccc(Oc4ccc(OC(F)(F)F)cc4)cc3)c(=O)c2cc1F [Compound 18b, 6-Fluoro-7-methoxy-2-methyl-3-(4-(4-(trifluoromethoxy)phenoxy)phenyl)quinolin-4(1H)-one] as the molecule, how does the IC50 (HepG2 cytotoxicity assay) read?
Its IC50 is over 10 µM.

What does the source list for COc1cc2[nH]c(C)c(-c3ccc(Oc4cccc(OC(F)(F)F)c4)cc3)c(=O)c2cc1Cl [Compound 20a, 6-Chloro-7-methoxy-2-methyl-3-(4-(3-(trifluoromethoxy)phenoxy)phenyl)quinolin-4(1H)-one]?
metabolic stability in microsomes [1]: metabolically unstable; in vivo antimalarial activity [5]: ineffective in vivo

Which “metabolic stability in microsomes” value [1] does the source give for COc1cc2[nH]c(C)c(-c3ccc(Oc4ccc(C(F)(F)F)cc4)cc3)c(=O)c2cc1Cl [Compound 20b, 6-Chloro-7-methoxy-2-methyl-3-(4-(4-(trifluoromethyl)phenoxy)phenyl)quinolin-4(1H)-one] here?
The value was “metabolically stable”.

For COc1cc2[nH]c(C)c(-c3ccc(Oc4ccc(Cl)cc4)cc3)c(=O)c2cc1Cl [Compound 20c, 6-Chloro-3-(4-(4-chlorophenoxy)phenyl)-7-methoxy-2-methylquinolin-4(1H)-one], which “metabolic stability in microsomes” value [1] is on record?
Its value is “metabolically stable”.

And the IC50 (HepG2 cytotoxicity assay)?
The IC50 was over 10 µM.

And the “times less effective than 7 against murine malaria” value [5]?
Its value is 3–10 times.

For COc1cc2[nH]c(C)c(-c3ccc(Oc4ccc(F)cc4)cc3)c(=O)c2cc1Cl [Compound 20d, 6-Chloro-3-(4-(4-fluorophenoxy)phenyl)-7-methoxy-2-methylquinolin-4(1H)-one], which “metabolic stability in microsomes” value [1] is on record?
Its value is “metabolically stable”.

Which results are given for COc1cc2[nH]c(C)c(-c3ccc(Oc4ccc(OC(F)(F)F)cc4)nc3)c(=O)c2cc1Cl [Compound 25a, 6-Chloro-7-methoxy-2-methyl-3-(6-(4-(trifluoromethoxy)phenoxy)pyridin-3-yl)quinolin-4(1H)-one]?
IC50 (HepG2 cytotoxicity assay): > 10 µM; times less effective than 7 against murine malaria [5]: 3–10 times

Which IC50 (HepG2 cytotoxicity assay) does the source give for COc1cc2[nH]c(C)c(-c3ccc(Oc4ccc(OC(F)(F)F)cc4)cn3)c(=O)c2cc1Cl [Compound 25b, 6-Chloro-7-methoxy-2-methyl-3-(5-(4-(trifluoromethoxy)phenoxy)pyridin-2-yl)quinolin-4(1H)-one] here?
Its IC50 is over 10 µM.

Which IC50 (HepG2 cytotoxicity assay) does the source give for COc1cc2[nH]c(C)c(-c3cnc(Oc4ccc(OC(F)(F)F)cc4)nc3)c(=O)c2cc1Cl [Compound 25c, 6-Chloro-7-methoxy-2-methyl-3-(2-(4-(trifluoromethoxy)phenoxy)pyrimidin-5-yl)quinolin-4(1H)-one] here?
Its IC50 is over 10 µM.

Which IC50 (HepG2 cytotoxicity assay) does the source give for O=C1C(O)=C([C@H]2CC[C@H](c3ccc(Cl)cc3)CC2)C(=O)c2ccccc21 [atovaquone, reference compound] here?
The IC50 was over 10 µM.

With CCCCCCCc1c(C)nc2cc(OC)ccc2c1O [endochin, reference compound] as the molecule, how does the IC50 (HepG2 cytotoxicity assay) read?
Its IC50 is over 10 µM.

And the “in vivo antimalarial activity” value [5]?
The value was “inactive in vivo”.

Source: publication PMC4018401 (Journal of Medicinal Chemistry, 2014)
